According to ChEMBL document CHEMBL1806430, “Novel aliphatic N-oxide of naphthalimides as fluorescent markers for hypoxic cells in solid tumor” (Eur J Med Chem, 2011):
Values belong to the molecule of their own block, whether it stands above or below them.

What was measured:
V79 [1] = experiment: Ratio drug uptake in chinese hamster V79 379A cells in hypoxic to oxic condition assessed as accumulation of fluorescent N-Oxide Benzo[k,l]xanthene-3,4-naphthalimide metabolites at 10^-4 M after 4.5 hrs by fluorescent microscopic analysis; format: ADME, cell-based, Cricetulus griseus; details: 100 µM
Procedure, shortened: (§1)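 Hypoxic/oxic fluorescence ratio in V79 379A suspension cultures (MEM, 7.5% FCS). Cells given 10^-4 M compound (DMSO ≤1% final) at 37 °C under N2 + 5% CO2 or air + 5% CO2. Samples taken over a time course, centrifuged, PBS-washed and resuspended. Fluorescence read by microplate reader ("fluorescence scan ascent"); ratio taken at about 4.5 h.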

V79 [2] = experiment: Drug uptake in oxic-chinese hamster V79 379A cells assessed as accumulation of fluorescent N-Oxide 3-amino-1,8-naphthalimide metabolite at 10^-4 M after 4.5 hrs by fluorescent microscopic analysis; format: ADME, cell-based, Cricetulus griseus; details: 100 µM
Procedure, shortened: (§2)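 V79 379A cells grown as suspension cultures in Eagle's MEM (suspension-modified, Earle's salts) with 7.5% fetal calf serum. Compound added at 10^-4 M, DMSO 1% final or less. Incubated 4.5 h at 37 °C under nitrogen + 5% CO2 (hypoxic) or air + 5% CO2 (oxic). Cells centrifuged, PBS-washed, resuspended in PBS, then imaged by fluorescence microscopy, excitation 410 nm, 1000×.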

V79 [3] = experiment: Ratio drug uptake in chinese hamster V79 379A cells in hypoxic to oxic condition assessed as accumulation of fluorescent N-Oxide 3-amino-1,8-naphthalimide metabolites at 10^-4 M after 4.5 hrs by fluorescent microscopic analysis; format: ADME, cell-based, Cricetulus griseus; details: 100 µM; procedure, shortened: as §1
V79 [4] = experiment: Drug uptake in hypoxic-chinese hamster V79 379A cells assessed as accumulation of fluorescent N-Oxide 3-amino-1,8-naphthalimide metabolites at 10^-4 M after 4.5 hrs by fluorescent microscopic analysis; format: ADME, cell-based, Cricetulus griseus; details: 100 µM; procedure, shortened: as §2
V79 [5] = experiment: Ratio drug uptake in chinese hamster V79 379A cells in hypoxic to oxic condition assessed as accumulation of fluorescent N-Oxide Benzo[b]xanthene [2,1-c]naphthalimide metabolites at 10^-4 M after 4.5 hrs by fluorescent microscopic analysis; format: ADME, cell-based, Cricetulus griseus; details: 100 µM; procedure, shortened: as §1
V79 [6] = experiment: Ratio drug uptake in chinese hamster V79 379A cells in hypoxic to oxic condition assessed as accumulation of fluorescent N-Oxide 3-nitro-1,8-naphthalimide metabolites at 10^-4 M after 4.5 hrs by fluorescent microscopic analysis; format: ADME, cell-based, Cricetulus griseus; details: 100 µM; procedure, shortened: as §1
V79 [7] = experiment: Drug uptake in hypoxic-chinese hamster V79 379A cells assessed as accumulation of fluorescent N-Oxide 3-nitro-1,8-naphthalimide metabolites at 10^-4 M after 4.5 hrs by fluorescent microscopic analysis; format: ADME, cell-based, Cricetulus griseus; details: 100 µM; procedure, shortened: as §2
V79 [8] = experiment: Drug uptake in oxic-chinese hamster V79 379A cells assessed as accumulation of fluorescent N-Oxide 3-nitro-1,8-naphthalimide metabolite at 10^-4 M after 4.5 hrs by fluorescent microscopic analysis; format: ADME, cell-based, Cricetulus griseus; details: 100 µM; procedure, shortened: as §2
V79 [9] = experiment: Drug uptake in hypoxic-chinese hamster V79 379A cells assessed as accumulation of fluorescent N-Oxide Benzo[k,l]thioxanthene-3,4-naphthalimide metabolites at 10^-4 M after 4.5 hrs by fluorescent microscopic analysis; format: ADME, cell-based, Cricetulus griseus; details: 100 µM; procedure, shortened: as §2
V79 [10] = experiment: Ratio drug uptake in chinese hamster V79 379A cells in hypoxic to oxic condition assessed as accumulation of fluorescent N-Oxide Benzo[k,l]thioxanthene-3,4-naphthalimide metabolites at 10^-4 M after 4.5 hrs by fluorescent microscopic analysis; format: ADME, cell-based, Cricetulus griseus; details: 100 µM; procedure, shortened: as §1
V79 [11] = experiment: Drug uptake in oxic-chinese hamster V79 379A cells assessed as accumulation of fluorescent N-Oxide Benzo[k,l]thioxanthene-3,4-naphthalimide metabolite at 10^-4 M after 4.5 hrs by fluorescent microscopic analysis; format: ADME, cell-based, Cricetulus griseus; details: 100 µM; procedure, shortened: as §2
Nucleic Acid = experiment: Binding affinity to calf thymus DNA assessed as binding constant; format: nucleic-acid assay; details: Bos taurus
Procedure, shortened: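 Fluorescence titration: compound at 10 × 10^-6 M in 20 mM Tris–HCl pH 7.5 at room temperature, with calf thymus DNA added in rising amounts (0–400 × 10^-6 M). Excitation 460 nm; emission spectra recorded.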

Ratio (V79 [1]): 1.5
Compound: C[N+](C)([O-])CCn1c(=O)c2ccc3oc4ccccc4c4ccc(c1=O)c2c34

Drug uptake (V79 [2]): Not Active | Ratio (V79 [3]): 8.4 | Drug uptake (V79 [4]): Active
Compound: C[N+](C)([O-])CCN1C(=O)c2cccc3cc(N)cc(c23)C1=O

Ratio (V79 [5]): 5.2
Compound: C[N+](C)([O-])CCN1C(=O)c2cccc3c2c(cc2c4ccccc4sc32)C1=O

Ratio (V79 [6]): 17 | Drug uptake (V79 [7]): Active | Drug uptake (V79 [8]): Not Active
Compound: C[N+](C)([O-])CCN1C(=O)c2cccc3cc([N+](=O)[O-])cc(c23)C1=O

Drug uptake (V79 [9]): Active | Ratio (V79 [10]): 1.75 | Drug uptake (V79 [11]): Not Active | K (Nucleic Acid): 6.62 ×10³ /M
Compound: C[N+](C)([O-])CCn1c(=O)c2ccc3sc4ccccc4c4ccc(c1=O)c2c34

K (Nucleic Acid): 2.9 ×10⁵ /M
Compound: CN(C)CCn1c(=O)c2ccc3sc4ccccc4c4ccc(c1=O)c2c34
